Data: ChEMBL document CHEMBL1155128, “Kinetic studies and bioactivity of potential manzamine prodrugs” (J Nat Prod, 2008)
Converted amounts (≈) assume the structure as drawn. The source made the active and inactive calls. The rule behind the calls is not given here.

Legend:
[1] = Cytotoxicity against african green monkey Vero cells after 48 hrs by neutral red assay; assay type: cell-based; conditions: chlorocebus sabaeus
Summary of the method: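 Vero monkey kidney cells seeded at 25,000 cells/well and grown 24 h, then given samples at several concentrations for 48 h. Viable cells were counted by neutral red. IC50 was taken from dose-response curves, with doxorubicin as positive control.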

Leishmania donovani = test: Antileishmanial activity against Leishmania donovani promastigotes after 72 hrs by almar blue assay; assay type: functional, organism-based
Candida albicans = test: Antimicrobial activity against Candida albicans ATCC 90028; assay type: functional, organism-based
Staphylococcus aureus = test: Antimicrobial activity against methicillin-resistant Staphylococcus aureus ATCC 43300; assay type: functional, organism-based
[2] = tested on: Mycobacterium intracellulare; test: Antimicrobial activity against Mycobacterium intracellular ATCC 23068; assay type: functional, organism-based
Summary of the method: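 M. intracellulare ATCC 23068 tested by a modified Franzblau method. […] Fluorescence read at 544ex/590em before and after incubation.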

Plasmodium berghei [3] = test: Antimalarial activity as reduced parasitaemia day 7 in Plasmodium berghei NK65 infected mice (Mus musculus) at 10 mg/kg peroral dose […] […]; assay type: functional; design: scale not given: the % may be the effect or the level left; conditions: route oral
Summary of the method: (§1)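 Peters 4-day suppressive test. Male Swiss Webster mice (18-20 g), 5 per group, infected ip with 2 X10^7 P. berghei NK-65 parasitized red cells. Compounds in 0.1N HCl given orally about 2 h post-infection, once daily on days 0-2; vehicle and β-arteether control groups. Parasitemia followed on Giemsa-stained tail blood smears up to day 28.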

Plasmodium berghei [4] = test: Antimalarial activity as reduced parasitaemia on day 10 in Plasmodium berghei NK65 infected mice (Mus musculus) at 10 mg/kg peroral dose […] post infection; assay type: functional; design: scale not given: the % may be the effect or the level left; conditions: route oral; summary of the method: as §1
Plasmodium berghei [5] = test: Antimalarial activity as reduced parasitaemia at day 14 in Plasmodium berghei NK65 infected mice (Mus musculus) at 10 mg/kg peroral dose […]; assay type: functional; design: scale not given: the % may be the effect or the level left; conditions: route oral; summary of the method: as §1
Plasmodium berghei [6] = test: Antimalarial activity as reduced parasitaemia at day 7 in Plasmodium berghei NK65 infected mice (Mus musculus) at 30 mg/kg peroral dose […] post infection; assay type: functional; design: scale not given: the % may be the effect or the level left; conditions: route oral; summary of the method: as §1
Plasmodium berghei [7] = test: Antimalarial activity as reduced parasitaemia at day 10 in Plasmodium berghei NK65 infected mice (Mus musculus) at 30 mg/kg peroral dose […] post infection; assay type: functional; design: scale not given: the % may be the effect or the level left; conditions: route oral; summary of the method: as §1
Plasmodium berghei [8] = test: Antimalarial activity as reduced parasitaemia at day 14 in Plasmodium berghei NK65 infected mice (Mus musculus) at 30 mg/kg peroral dose once daily for 3 days post infection; design: scale not given: the % may be the effect or the level left; conditions: route oral
[9] = target: Glycogen synthase kinase-3 beta (Homo sapiens, UniProt P49841); test: Inhibition of GSK3-beta
Glycogen synthase kinase-3 beta, sequence (P49841 whole entry): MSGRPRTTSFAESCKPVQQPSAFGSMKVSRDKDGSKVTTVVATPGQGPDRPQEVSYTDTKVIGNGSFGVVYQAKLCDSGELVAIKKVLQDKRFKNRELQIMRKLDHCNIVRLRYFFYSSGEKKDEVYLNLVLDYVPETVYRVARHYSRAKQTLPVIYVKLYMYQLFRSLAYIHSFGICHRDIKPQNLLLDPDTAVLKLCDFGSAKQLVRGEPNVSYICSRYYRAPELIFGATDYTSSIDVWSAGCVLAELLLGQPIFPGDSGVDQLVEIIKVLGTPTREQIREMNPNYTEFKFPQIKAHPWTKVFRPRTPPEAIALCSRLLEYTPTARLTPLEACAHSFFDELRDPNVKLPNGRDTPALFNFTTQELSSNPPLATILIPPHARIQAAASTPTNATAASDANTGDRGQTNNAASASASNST

[10] = target: Glycogen synthase kinase-3 alpha (Homo sapiens, UniProt P49840); test: Inhibition of GSK3alpha
Glycogen synthase kinase-3 alpha, sequence (P49840 whole entry): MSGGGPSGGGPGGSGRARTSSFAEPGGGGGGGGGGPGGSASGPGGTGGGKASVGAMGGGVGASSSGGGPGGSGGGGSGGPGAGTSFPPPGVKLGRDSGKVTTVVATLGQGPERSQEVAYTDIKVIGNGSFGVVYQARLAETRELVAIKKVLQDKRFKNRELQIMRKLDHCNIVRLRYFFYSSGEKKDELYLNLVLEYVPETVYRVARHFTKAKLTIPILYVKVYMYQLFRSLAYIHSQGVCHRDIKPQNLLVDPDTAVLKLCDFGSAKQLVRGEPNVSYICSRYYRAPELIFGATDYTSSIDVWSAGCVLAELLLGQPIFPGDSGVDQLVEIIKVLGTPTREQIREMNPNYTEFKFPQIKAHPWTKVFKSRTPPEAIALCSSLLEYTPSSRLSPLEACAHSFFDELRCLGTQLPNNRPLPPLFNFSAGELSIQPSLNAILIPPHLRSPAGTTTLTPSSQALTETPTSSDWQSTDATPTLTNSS

Plasmodium falciparum [11] = test: Antimalarial activity against chloroquine-resistant Plasmodium falciparum W2 by LDH activity; assay type: functional, organism-based
Summary of the method: (§2)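 Red cells infected with P. falciparum D6 or W2 (2% parasitemia, 2% hematocrit, RPMI 1640 with 10% human serum and 60 µg/mL amikacin) added to serially diluted samples. Gassed with 90% N2/5% O2/5% CO2 and held 37 °C for 72 h. Parasite LDH read with Malstat plus NBT/PES at 650 nm. IC50 from dose-response curves; artemisinin and chloroquine controls.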

Cryptococcus neoformans = test: Antimicrobial activity against Cryptococcus neoformans ATCC 90113; assay type: functional, organism-based
Plasmodium falciparum [12] = test: Antimalarial activity against chloroquine-sensitive Plasmodium falciparum D6 as LDH activity; assay type: functional, organism-based; summary of the method: as §2
Vero = test: Cytotoxicity against african green monkey Vero cells at 4.76 ug/ml after 48 hrs by neutral red assay; assay type: functional, cell-based; conditions: Chlorocebus sabaeus

Compound | IC90 (Leishmania donovani) [µg/mL] | IC50 (Candida albicans) [µg/mL] | MIC (Candida albicans) [µg/mL] | IC50 (Staphylococcus aureus) [µg/mL] | IC50 [2] [µg/mL] | MIC [2] [µg/mL] | Activity (Plasmodium berghei [3]) [%] | Activity (Plasmodium berghei [4]) [%] | Activity (Plasmodium berghei [5]) [%] | IC50 (Leishmania donovani) [µg/mL] | IC50 (Plasmodium falciparum [11]) [µg/mL] | CC50 at 48 h ([1]; read-out: TC50) [µg/mL] | MIC (Cryptococcus neoformans) [µg/mL] | IC50 (Plasmodium falciparum [12]) [µg/mL] | IC50 (Cryptococcus neoformans) [µg/mL] | MFC (Staphylococcus aureus) [µg/mL] | MBC [2] [µg/mL] | MIC (Staphylococcus aureus) [µg/mL] | further results
Oc1cccc2c1[nH]c1c(C3=C[C@@]4(O)CC/C=C\CCCCN5CC[C@@H]3[C@]3(C[C@@H]6/C=C\CCCCN6[C@H]34)C5)nccc12 | 11 (≈ 19.5 µM) | 10 (≈ 17.7 µM) | 5 (≈ 8.85 µM) | 6.5 (≈ 11.5 µM) | 0.25 (≈ 0.443 µM) | 0.31 (≈ 0.549 µM) | 57 | 35 | 32 |  |  |  |  |  |  |  |  |  | CC50 at 48 h [1]: 1.1 µg/mL (≈ 1.95 µM); Activity (Plasmodium berghei [6]): 100%; Activity (Plasmodium berghei [7]): 83%; Activity (Plasmodium berghei [8]): 67%
N=C(N)c1ccc(OCCCCCOc2ccc(C(=N)N)cc2)cc1 [PENTAMIDINE] | 1.8 (≈ 5.29 µM) |  |  |  |  |  |  |  |  | 0.9 (≈ 2.64 µM) |  |  |  |  |  |  |  |  | 
O[C@]12C=C(c3nccc4c3[nH]c3ccccc34)[C@@H]3CCN(CCCC/C=C\CC1)C[C@@]31C[C@@H]3/C=C\CCCCN3[C@H]12 [MANZAMINE A] | 1.8 (≈ 3.28 µM) |  |  |  |  | 0.63 (≈ 1.15 µM) | 100 | 100 | 90 |  | 0.005 (≈ 0.00911 µM) | 680 (≈ 1240 µM) | 10 (≈ 18.2 µM) |  |  |  |  |  | IC50 [9]: 10 µM; IC50 [10]: 25 µM
CC(=O)Oc1cccc2c1[nH]c1c(C3=C[C@@]4(O)CC/C=C\CCCCN5CC[C@@H]3[C@]3(C[C@@H]6/C=C\CCCCN6[C@H]34)C5)nccc12 [8-ACETOXYMANZAMINE A] | 7 (≈ 11.5 µM) | 1.5 (≈ 2.47 µM) | 2.5 (≈ 4.12 µM) | 0.5 (≈ 0.824 µM) | 0.1 (≈ 0.165 µM) | 0.16 (≈ 0.264 µM) | 61 | 51 | 8 | 3.4 (≈ 5.6 µM) | 0.03 (≈ 0.0494 µM) | 370 (≈ 610 µM) | 2.5 (≈ 4.12 µM) | 0.0096 (≈ 0.0158 µM) | 1.5 (≈ 2.47 µM) | 20 (≈ 33 µM) | > 20 |  | MFC (Candida albicans): 5 µg/mL (≈ 8.24 µM); MFC (Cryptococcus neoformans): 5 µg/mL (≈ 8.24 µM); Activity (Plasmodium berghei [6]): 93%; Activity (Plasmodium berghei [7]): 84%; Activity (Plasmodium berghei [8]): 48%
C[C@@H]1[C@H](O)[C@@H](C)/C=C/C=C/C=C/C=C/C=C/C=C/C=C/[C@H](O[C@@H]2O[C@H](C)[C@@H](O)[C@H](N)[C@@H]2O)C[C@@H]2O[C@](O)(C[C@@H](O)C[C@@H](O)[C@H](O)CC[C@@H](O)C[C@@H](O)CC(=O)O[C@H]1C)C[C@H](O)[C@H]2C(=O)O [AMPHOTERICIN B] | 0.36 (≈ 0.39 µM) | 0.1 (≈ 0.108 µM) | 0.63 (≈ 0.682 µM) |  |  |  |  |  |  | 0.4 (≈ 0.433 µM) |  |  | 2.5 (≈ 2.71 µM) |  | 1 (≈ 1.08 µM) |  |  |  | MFC (Cryptococcus neoformans): 2.5 µg/mL (≈ 2.71 µM)
O=C(O)c1cn(C2CC2)c2cc(N3CCNCC3)c(F)cc2c1=O [CIPROFLOXACIN] |  |  |  |  |  | 0.5 (≈ 1.51 µM) |  |  |  |  |  |  |  |  |  | 1 (≈ 3.02 µM) | > 20 | 0.25 (≈ 0.754 µM) | 
C[C@@H]1CC[C@H]2[C@@H](C)C(=O)O[C@@H]3O[C@@]4(C)CC[C@@H]1[C@]32OO4 [ARTEMISININ] |  |  |  |  |  |  |  |  |  |  | 0.0044 (≈ 0.0156 µM) |  |  | 0.0043 (≈ 0.0152 µM) |  |  |  |  | 
COc1cccc2c1[nH]c1c(C3=C[C@@]4(O)CC/C=C\CCCCN5CC[C@@H]3[C@]3(C[C@@H]6/C=C\CCCCN6[C@H]34)C5)nccc12 [8-METHOXYMANZAMINE A] | 24 (≈ 41.5 µM) | 3 (≈ 5.18 µM) | 10 (≈ 17.3 µM) | 0.55 (≈ 0.95 µM) | 0.15 (≈ 0.259 µM) | 0.63 (≈ 1.09 µM) |  |  |  | 5 (≈ 8.64 µM) | 0.047 (≈ 0.0812 µM) | 980 (≈ 1690 µM) |  | 0.037 (≈ 0.0639 µM) | 2 (≈ 3.46 µM) | > 20 | 20 (≈ 34.6 µM) | > 20 | MFC (Candida albicans): > 20 µg/mL
CC(=O)Oc1cccc2c1[nH]c1c(C3=C[C@@]4(OC(C)=O)CC/C=C\CCCCN5CC[C@@H]3[C@]3(C[C@@H]6/C=C\CCCCN6[C@H]34)C5)nccc12 [8,12-DIACETOXYMANZAMINE A] | 35 (≈ 53.9 µM) | > 20 |  | 2 (≈ 3.08 µM) | 4.5 (≈ 6.94 µM) |  |  |  |  | 16 (≈ 24.7 µM) | 1.2 (≈ 1.85 µM) |  | 10 (≈ 15.4 µM) | 1.3 (≈ 2 µM) | > 20 |  |  | 5 (≈ 7.71 µM) | Activity (Vero): inactive
